Measured values reported in PMC3115457 (Cellular signalling, 2011).
Ends that are not written are not given here. Peptide text beside a SMILES is read from it.

What was measured:
[1] = target: Gβγ (Homo sapiens, UniProt P59768+P62873); assay type: binding
Summary of the method: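 Biotinylated test peptides were captured on a streptavidin chip (Biacore 2000). Gβγ in 25 mM HEPES pH 8.0 was flowed over at 12.5, 25, 50, 100 and 200 nM at 20 μL/min. KD was obtained by fitting the sensorgrams in Biaevaluation, and residual plots were used to judge the fit.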

[2] = target: Gαs-stimulated AC2 (Rattus norvegicus, UniProt P26769); assay: Adenylyl cyclase activity assay, Gαs stimulation of AC2; assay type: biochemical
Summary of the method: (§1)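 AC2 came from membranes of Hi5 insect cells infected with recombinant AC2 baculovirus. Stimulants were constitutively active Gαs (Q227L) and Gβγ (Gβ1/His-Gγ2) purified from Hi5 cells. Peptides were tested from 46 nM to 300 μM, pre-incubated with membranes or G proteins, and run alongside control conditions. cAMP was measured radiometrically ([α-32P]ATP→[32P]cAMP) or by Lance kit. Duplicates were used, each repeated ≥2 times. IC50 came from non-linear regression.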

[3] = target: AC2 (Rattus norvegicus, UniProt P26769); assay: Adenylyl cyclase activity assay, basal AC2 activity in Hi5 membranes; assay type: biochemical
Summary of the method: as §1

[4] = target: Gβγ stimulation of Gαs-stimulated AC2 (Homo sapiens, UniProt P59768+P62873); assay: Adenylyl cyclase activity assay, Gβγ stimulation of Gαs-stimulated AC2; assay type: biochemical, Rat; conditions: for Gαs/Gβγ stimulation % Max Inhibition: Gβγ stimulation of Gαs-stimulated AC2, cAMP level at 300 μM peptide, peptides 46 nM to 300 μM
Summary of the method: as §1

Chain of Gβγ (P62873 2-340 limits assumed): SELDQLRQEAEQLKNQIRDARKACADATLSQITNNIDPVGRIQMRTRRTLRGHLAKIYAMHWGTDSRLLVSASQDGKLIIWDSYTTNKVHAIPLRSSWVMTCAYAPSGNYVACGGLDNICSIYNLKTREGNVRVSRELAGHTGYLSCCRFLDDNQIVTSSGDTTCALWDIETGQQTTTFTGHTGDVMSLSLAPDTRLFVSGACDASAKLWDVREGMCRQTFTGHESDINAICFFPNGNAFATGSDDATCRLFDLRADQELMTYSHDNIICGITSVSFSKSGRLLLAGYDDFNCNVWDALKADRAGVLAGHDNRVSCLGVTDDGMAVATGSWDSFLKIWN
Chain of Gβγ (P59768 2-68 limits assumed): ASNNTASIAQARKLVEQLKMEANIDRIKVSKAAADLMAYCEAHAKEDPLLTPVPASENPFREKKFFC
Chain of Gβγ stimulation of Gαs-stimulated AC2 (P62873 2-340 limits assumed): as the sequence (P62873 2-340 limits assumed) above
Chain of Gβγ stimulation of Gαs-stimulated AC2 (P59768 2-68 limits assumed): as the sequence (P59768 2-68 limits assumed) above
Chain of AC2 (P26769 whole entry): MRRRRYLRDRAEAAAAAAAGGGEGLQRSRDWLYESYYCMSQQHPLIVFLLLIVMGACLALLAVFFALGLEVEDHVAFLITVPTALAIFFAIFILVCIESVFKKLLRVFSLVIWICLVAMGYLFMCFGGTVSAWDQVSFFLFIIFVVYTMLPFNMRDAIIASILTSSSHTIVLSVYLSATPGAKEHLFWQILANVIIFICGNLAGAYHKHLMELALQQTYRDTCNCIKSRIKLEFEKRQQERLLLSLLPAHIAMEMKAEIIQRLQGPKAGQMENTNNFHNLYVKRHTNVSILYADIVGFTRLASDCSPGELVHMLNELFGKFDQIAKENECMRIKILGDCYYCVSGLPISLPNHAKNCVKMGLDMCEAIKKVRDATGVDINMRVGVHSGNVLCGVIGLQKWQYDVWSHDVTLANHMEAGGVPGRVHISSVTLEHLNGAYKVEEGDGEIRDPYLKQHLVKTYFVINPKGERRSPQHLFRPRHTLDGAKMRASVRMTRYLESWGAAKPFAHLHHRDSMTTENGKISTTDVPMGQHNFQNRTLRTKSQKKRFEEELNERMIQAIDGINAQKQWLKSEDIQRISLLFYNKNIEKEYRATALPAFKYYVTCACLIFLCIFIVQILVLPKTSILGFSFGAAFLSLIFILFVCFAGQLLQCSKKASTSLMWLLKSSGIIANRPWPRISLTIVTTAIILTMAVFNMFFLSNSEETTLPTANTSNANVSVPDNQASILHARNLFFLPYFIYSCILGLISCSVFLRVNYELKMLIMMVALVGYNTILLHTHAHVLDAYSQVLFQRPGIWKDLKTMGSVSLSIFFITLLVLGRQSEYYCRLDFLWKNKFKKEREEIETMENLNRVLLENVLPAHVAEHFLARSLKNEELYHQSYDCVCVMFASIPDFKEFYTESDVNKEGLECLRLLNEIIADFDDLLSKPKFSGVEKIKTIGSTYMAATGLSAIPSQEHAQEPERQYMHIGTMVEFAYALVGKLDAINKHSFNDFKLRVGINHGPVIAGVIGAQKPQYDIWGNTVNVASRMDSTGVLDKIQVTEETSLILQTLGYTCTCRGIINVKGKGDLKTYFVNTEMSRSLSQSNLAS
Chain of Gαs-stimulated AC2 (P26769 whole entry): as above

Compound | Kd [1] [µM] | IC50 [2] [µM] | IC50 [3] [µM] | IC50 [4] [µM] | Gαs/Gβγ stimulation % Max Inhibition ([4]; listed as C1a region) [%] | Gαs/Gβγ stimulation % Max Inhibition [4] [%] | Gαs/Gβγ stimulation % Max Inhibition ([4]; listed as C1b 578-602) [%] | Binding to Gβγ (in words) ([1]; Biacore SPR, immobilized biotinylated peptide, Gβγ 12.5-200 nM)
CC[C@H](C)[C@H](NC(=O)[C@@H]1CCCN1C(=O)[C@H](CC(C)C)NC(=O)CNC(=O)[C@H](CO)NC(=O)[C@@H](NC(=O)[C@H](CS)NC(=O)[C@H](Cc1ccc(O)cc1)NC(=O)[C@H](Cc1ccc(O)cc1)NC(=O)[C@@H](N)CS)C(C)C)C(=O)N[C@@H](CO)C(=O)N[C@@H](CC(C)C)C(=O)N1CCC[C@H]1C(=O)N[C@@H](CC(N)=O)C(=O)N[C@@H](Cc1c[nH]cn1)C(=O)N[C@@H](C)C(=O)N[C@@H](CCCCN)C(=O)N[C@@H](CC(N)=O)C(=O)N[C@@H](CS)C(=O)N[C@H](C(=O)N[C@@H](CCCCN)C(=O)N[C@@H](CCSC)C(=O)O)C(C)C [AC2 C1a (339-360)] (H-CYYCVSGLPISLPNHAKNCVKM-OH) | 0.0405 ± 0.0063 | 82.3 | 7.7 | 5.6 | 88 | – | – | –
MTRYLESWGAAKPFAHL [AC2 C1b (493-509), reference compound] | 0.0027 ± 0.0013 | – | – | – | – | – | – | –
RYLESWGAAKPFAHLHHRDS [AC2 C1b (495-514)] | 0.0047 ± 0.0017 | 32.9 | > 100 | 13.9 | – | 67.0 | – | –

More lines, now with the values ahead:

Kd [1] [µM] | IC50 [2] [µM] | IC50 [3] [µM] | IC50 [4] [µM] | Gαs/Gβγ stimulation % Max Inhibition ([4]; listed as C1a region) [%] | Gαs/Gβγ stimulation % Max Inhibition [4] [%] | Gαs/Gβγ stimulation % Max Inhibition ([4]; listed as C1b 578-602) [%] | Binding to Gβγ (in words) ([1]; Biacore SPR, immobilized biotinylated peptide, Gβγ 12.5-200 nM) | Compound
– | 36.7 | 16.7 | 12.2 | – | 11.5 | – | – | ERMIQAIDGINAQKQWLKSEDIQR [AC2 C1b (554-577)]
0.102 ± 0.014 | 2.5 | 38.5 | 2.2 | – | 113.1 | > 100 | – | ISLLFYNKVLEKEYRATALPAFKYY [AC2 C1b (578-602)]
– | – | – | – | – | – | – | did not interact with Gβγ | MTTENGKISTTDVPMGQHNFQNRTLR-OH [AC2 C1b (515-541)]
0.0139 ± 0.0088 | – | – | – | – | – | – | – | QEHAQEPERQYMHIGTMVEFAYALVGK [QEHA C2 (956-982), reference compound]
